Cytotoxicity data for 97 molecules are collected here from ChEMBL document CHEMBL4513216, “Probing the Open Global Health Chemical Diversity Library for Multistage-Active Starting Points for Next-Generation Antimalarials” (ACS Infect Dis, 2020).

This data set is described as follows: Toxicity liver stage against HepG2, at 10uM. The format is cell-based. Details: test concentration 10 uM, cell line HepG2-A16-CD81EGFP. The conditions noted are these: human, HepG2-A16-CD81EGFP cells; read-out: INHIBITION
Summed up:
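Uninfected HepG2-A16-CD81EGFP cells, 3 × 10^3 per well, 1536-well, plated on prespotted compound at 10 μM final, parasite-free screening media added to match infected plates; puromycin 10 μM positive, DMSO 0.5% negative; run in parallel with 48 h PbLuc assay at 37 °C, 5% CO2; viability by CellTiter-Glo luminescence, normalized to controls.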
On to `N#CC1(NC(=O)c2ccc(F)cc2OC(F)F)CCOCC1`, for which the cytotoxicity at 10 µM amounted to 2.24%. Turning to `Cc1cnc(C(=O)N2CCOCC2C)cn1` (configuration not stated), the cytotoxicity at 10 µM is -3.83%.

Take `c1coc(-c2nnc(CN3CCCC3Cn3cncn3)o2)c1` (configuration not stated): the cytotoxicity at 10 µM was -5.46%. Regarding `Cc1cccc(CNC[C@H]2COCc3nc4cccnc4n32)n1`, the cytotoxicity at 10 µM was -1.79%. As for `C=C(C)COc1ccccc1C(=O)NCCc1nncn1C`, the figure is -3.06%; as for `CCC1CCCCN1C(=O)c1ccnc(N(C)C)c1` (configuration not stated), -0.743%.

For `CC(CN1CCOCC1)OC(=O)c1cccc2cn[nH]c12` (configuration not stated), the cytotoxicity at 10 µM is -1.08%.

`Cc1cc(C)c(CNC(=O)N2CCC(N3CCNC3=O)CC2)c(C)c1`: the cytotoxicity at 10 µM was -2.22%.

For the molecule `CC(=O)NCCNCc1cn(CCN2CCSCC2)nc1C`, the cytotoxicity at 10 µM turned out to be 0.95%.

In the case of `CN(CCN1CCOCC1)S(=O)(=O)CC1CCCC1`, the cytotoxicity at 10 µM is 10.2%.

As for `CN1CCN([C@@H]2CN(C(=O)Cc3ccsc3)[C@@H]3CCCO[C@H]23)CC1`, the cytotoxicity at 10 µM was 2.87%. On to `CC(C)CC(=O)N(C)CC(=O)Nc1ccc(Br)cn1`, for which the cytotoxicity at 10 µM was -1.43%. Consider `CNc1ncc(CN(C)c2nc(C3CCCC3)nc3c2cnn3C)cn1`, for which the cytotoxicity at 10 µM was determined as 24.1%. As for `CS(=O)(=O)N1CCCC1C(=O)Nc1cnc2n1CCCC2` (configuration not stated), the cytotoxicity at 10 µM turned out to be 2.72%. Regarding `CC(C)C(=O)NS(=O)(=O)CCc1ccccc1`, the cytotoxicity at 10 µM was found to be 0.67%.

For `Cc1cc(C[C@@H]2COC[C@@H]2NC(=O)CN2CCOC2=O)on1`, the cytotoxicity at 10 µM is -0.6%. As for `COC1(CNC(=O)c2ccc(F)c(F)c2)CCSC1` (configuration not stated), the cytotoxicity at 10 µM was -2.11%. Regarding `CS(=O)(=O)N1CCCC12CCCN(C(=O)c1cc(F)cc(F)c1)C2` (configuration not stated), the cytotoxicity at 10 µM is -140%. Regarding `Cc1nc(C)c(CC(=O)Nc2nc(C)c(C)s2)c(=O)[nH]1`, the cytotoxicity at 10 µM is -6.28%. In the case of `CN(C)S(=O)(=O)N1CCC(Oc2ccc(C#N)cc2)CC1` it was 3.96%; in that of `O=C(COCC1CC[C@H]2[C@H](CCN2c2ncccn2)O1)N1CCCC1` (some centres not stated), 1.27%; in that of `CN(C)c1nc(N)nc(CSCCC(=O)Nc2cccc(Cl)c2)n1`, 0.779%. Regarding `CCNC(=O)N1CCC(NC(=O)NCCc2cccc(C)c2)C1` (configuration not stated), the cytotoxicity at 10 µM is -42.2%. As for `CSc1nc(N)cc(N2C[C@H]3CC[C@@H](C2)N(CC2CC2)C3=O)n1`, the cytotoxicity at 10 µM amounted to 0.291%. Regarding `COc1c(CNCc2ccc(C(=O)NC3CC3)cc2)c(C)nn1C`, the cytotoxicity at 10 µM worked out at 3.18%.

Take `Cc1ncc(CN2CCOC(c3ccc(-c4cc[nH]n4)cn3)C2)s1` (configuration not stated): the cytotoxicity at 10 µM is -16.5%.

Turning to `Cn1ccc2ccnc(CC3CN(C(=O)c4cscn4)C3)c21`, the cytotoxicity at 10 µM is -28.6%. As for `Cc1ccc(C(CNC(=O)Cc2nc3ncccn3n2)N(C)C)cc1` (configuration not stated), the cytotoxicity at 10 µM was -1.64%. For the molecule `CN(C)c1cc(CNC(=O)NCC2(C)CCCS2)ccn1` (configuration not stated), the cytotoxicity at 10 µM was determined as 6.64%.

Consider `O=C(c1ccsc1)N1CCc2onc(COc3ccccn3)c2C1`, for which the cytotoxicity at 10 µM is 6.43%.

With `CC(c1ccc(S(N)(=O)=O)cc1)N(C)C(=O)c1ccccc1I` (configuration not stated), the cytotoxicity at 10 µM is -0.629%. As for `O=C(O)C(c1ccc2c(c1)OCCO2)N1CCCCCC1` (configuration not stated), the cytotoxicity at 10 µM was -3.26%.

Consider `NC(=O)CN1CCC(NC2CSCCc3ccccc32)CC1` (configuration not stated), for which the cytotoxicity at 10 µM was -3.21%. As for `Clc1nc2ccccn2c1CNCC1CN(C2CC2)CCO1` (configuration not stated), the cytotoxicity at 10 µM was -3.06%. For `CN(Cc1ccsc1)C(=O)c1ccc(S(=O)(=O)NC(C)(C)C)cc1`, the cytotoxicity at 10 µM was -8.01%. In the case of `CC(c1ccncn1)N(C)Cc1cc(O)c2cc(F)ccc2n1` (configuration not stated), the cytotoxicity at 10 µM is -2%. Regarding `Cc1nnc(C2Cc3ccccc3CN2Cc2nc(C3CC3)no2)o1` (configuration not stated), the cytotoxicity at 10 µM was -13.1%. In the case of `Cc1ccc(NC(=O)CC2NC(N3CCc4ccccc43)=NC2=O)cc1` (configuration not stated) it was 0.417%; in that of `CCc1ccc(C(COC)NC(=O)c2ccc(C(N)=O)cc2)o1` (configuration not stated), -2.65%. As for `CN1CCC2(Cc3ccccc3CN(C(=O)c3ccc(Cl)cc3)C2)C1` (configuration not stated), the cytotoxicity at 10 µM was -3.12%.

Take `N[C@H]1CN(C(=O)c2ccccc2OCCc2ccccc2)C[C@@H]1C1CC1`: the cytotoxicity at 10 µM is -2.68%. For the molecule `CS(=O)(=O)N1CCN(CC(=O)Nc2cccc(Cl)c2)CC1`, the cytotoxicity at 10 µM is -50.8%. For `Cc1ccccc1CN1CCN(C(=O)CN2CCOC2=O)CC1`, the cytotoxicity at 10 µM is -8.03%.

Take `COc1cc(CNC(=O)COC2CCCCC2)ccc1O`: the cytotoxicity at 10 µM came out at 6.81%. Take `O=C(CSc1ccc2c(c1)OCCO2)NS(=O)(=O)C1CCCCC1`: the cytotoxicity at 10 µM was -3.69%. For `O=C(O)c1cc2c(nc1O)CC(c1cccc(Cl)c1)CC2=O` (configuration not stated), the cytotoxicity at 10 µM is 9.56%.

For the molecule `Cc1ccc(N(C)[C@@H]2CC[C@@H]3CN(C(=O)C4CCOCC4)C[C@@H]32)nn1`, the cytotoxicity at 10 µM was -4.43%. In the case of `COCC1CCCN(c2cncc(OCc3ccccc3)n2)C1` (configuration not stated) it was -4.08%; in that of `COc1ccc(C2CCCN2C(=O)NCCNc2ncccn2)cc1` (configuration not stated), -8.18%; in that of `Cc1cc(CN2CCC(CNC(=O)c3nccc4ccccc34)C2)[nH]n1` (configuration not stated), 14.1%. As for `COc1ccc(C(N)=O)cc1NCc1noc(-c2ccsc2)n1`, the figure is 3.33%.

For `Nc1cc(C(=O)N2CCOC(Cc3cccc(C(F)(F)F)c3)C2)ccn1` (configuration not stated), the cytotoxicity at 10 µM is -1.97%.

With `CCCn1cc(C(=O)NC(C)c2c(C)nn(CC)c2C)c(C)n1` (configuration not stated), the cytotoxicity at 10 µM amounted to 5.31%. Consider `Cc1cc(-c2cnc(N3CCCC(C)C3)nc2C(C)C)on1` (configuration not stated), for which the cytotoxicity at 10 µM came out at 3.05%. Consider `CCOC(=O)C1CCN(C(=O)c2cnn(-c3ccc(C)cc3)c2N)CC1`, for which the cytotoxicity at 10 µM came to 1.84%.

Take `Cc1cccc2nc(CNCc3cccc4c3OCCCO4)cn12`: the cytotoxicity at 10 µM worked out at 20.8%. In the case of `CNC(=O)CN(C)CC1(c2ccc(Br)cc2)CC1` it was 3.89%; in that of `O=C(c1cnccn1)N1CCC2(CC1)CCN(Cc1ccccn1)C2=O`, 0.108%. As for `COc1ccc(C(=O)N2CCCC(CNS(C)(=O)=O)C2)cc1F` (configuration not stated), the figure is -5.45%; as for `Cc1cccc(-c2noc([C@@H]3C[C@@H](O)CN3Cc3ccc(CO)o3)n2)c1`, 7.38%; as for `CCCN1CCC(N(C)C(=O)c2cc(C)nc3cc(F)ccc23)CC1`, 0.906%. In the case of `CCCn1ncc(CN(Cc2ccsc2)Cc2ccco2)c1C` it was 9.27%; in that of `O=S(=O)(NCCc1c[nH]c2ccc(F)cc12)C1CCOCC1`, 4.13%; in that of `CCN(CCc1nc2cc(C)ccc2[nH]1)C(=O)COC`, -5.89%. On to `CCc1cc(N2CCC3(CCCNC3=O)C2)nc(N2CCOCC2)n1` (configuration not stated), for which the cytotoxicity at 10 µM was -0.28%. As for `Cn1cc(S(=O)(=O)NC(CO)Cc2c[nH]c3ccccc23)cn1` (configuration not stated), the cytotoxicity at 10 µM is -7.37%. In the case of `O=C(c1cnccn1)N1CCc2onc(Cn3cccn3)c2C1`, the cytotoxicity at 10 µM was -0.25%. As for `Cc1ccc2c(n1)N(Cc1cccnc1)CCN(C(=O)C1CC1)C2`, the cytotoxicity at 10 µM was -61.7%. With `COc1cc2c(cc1CCC(=O)O)CCC2`, the cytotoxicity at 10 µM was determined as 1.11%. For the molecule `COc1ccc(OC)c(C(C)NC(=O)c2nn(C)c(C)c2Br)c1` (configuration not stated), the cytotoxicity at 10 µM worked out at 5.38%. Turning to `CCc1c(C(=O)N2CCN(CC(N)=O)CC2)cnn1C(C)(C)C`, the cytotoxicity at 10 µM is -1.77%.

`CCOC(=O)CN1CCC(NC(=O)OC(C)(C)C)CC1`: the cytotoxicity at 10 µM is 0.449%. In the case of `O=C(CSc1nc2c(cnn2CCO)c(=O)[nH]1)N1CCCCCC1`, the cytotoxicity at 10 µM is -15.4%. As for `CCOC(=O)N[C@H]1C[C@@H](C(=O)NCc2cccc(Cl)c2)N(C)C1`, the figure is -3.89%; as for `Cc1csc(NC(=O)c2cnc(C3CCCN(C)C3)cn2)n1` (configuration not stated), -21.3%; as for `Brc1ccc(CNCc2nnc3n2CCCCC3)s1`, -0.254%. As for `COC(=O)N1CCC(Oc2ccc(C(=O)NCCN(C)C)cc2Cl)CC1`, the figure is -6.34%; as for `CC(C)Oc1ncnc2c1CCN(c1cc(C(F)(F)F)ncn1)CC2`, 19%.

Consider `Cc1cc(NCCNc2cccnc2)nc(N)n1`, for which the cytotoxicity at 10 µM was -5.86%. In the case of `CCN(Cc1ncc(C(C)(C)C)o1)Cc1ccccc1C` it was -9.11%. As for `CN(Cc1ccc(-n2ccnc2)cc1)CC1CCCN1c1cccnn1` (configuration not stated), the cytotoxicity at 10 µM is -6.21%.

`O=C(c1ccc[nH]1)N1CC2(CCN(c3ncccn3)C2)C1`: the cytotoxicity at 10 µM amounted to 2.26%. Take `Cc1ccc(NC2(C(=O)NCc3c(C)n[nH]c3C)CCCC2)cc1`: the cytotoxicity at 10 µM was 3.73%. Take `CC(NC(=O)NCCCn1cncn1)c1ccccc1Cl` (configuration not stated): the cytotoxicity at 10 µM is 3.01%.

Consider `Cc1noc(CN(C)C(=O)CCn2cnc3ccccc32)n1`, for which the cytotoxicity at 10 µM came to 10.1%. With `CCOC(=O)CNC(=O)c1scnc1C`, the cytotoxicity at 10 µM is 5.35%.

As for `Cc1noc(C)c1C(=O)N[C@@H]1CC[C@@H](Oc2ccccc2)[C@@H]1O`, the cytotoxicity at 10 µM turned out to be 0.395%. Take `O=C(NCC1CCCCC1)N1C[C@@H]2C[C@H](C(=O)N3CCOCC3)[C@H](C1)O2`: the cytotoxicity at 10 µM is -99.4%. On to `CCN1CCN(c2ccc(CNC(=O)Cc3c(C)noc3C)cn2)CC1`, for which the cytotoxicity at 10 µM is -12.2%. `NC(=O)COc1ccc(CNCc2c(F)cccc2F)cc1`: the cytotoxicity at 10 µM is -5.03%. Take `Cc1cccc(CN2C[C@@H]3COC[C@]3(CNC(=O)c3cccn3C)C2)n1`: the cytotoxicity at 10 µM is -5.64%. In the case of `Cc1ccccc1C(C(=O)N(C)CCc1cnn(C)c1)N(C)C` (configuration not stated) it was -3.57%; in that of `CCOC(=O)CN(C)C1CCc2ccccc21` (configuration not stated), 0.367%; in that of `Cc1nc(O)cc(CCNC(=O)CN2CCCCCC2)n1`, 0.458%. With `O=C1CCCN1CCCN1CCCC(Cn2cncn2)C1` (configuration not stated), the cytotoxicity at 10 µM is -1.82%. `CN(c1ncnc2c1CCC2)C1CCCN(c2cccnn2)C1` (configuration not stated): the cytotoxicity at 10 µM is 1.72%.

On to `CCOCC(=O)NCC(C)(O)c1cc(C)oc1C` (configuration not stated), for which the cytotoxicity at 10 µM was 1.85%.
